A selection: hits, their analogues and other compounds. The true share with any hit is near 2.4%.
Myeloid diff MLP: induction of myeloid progenitor differentiation, primary screen, cell-based, flow cytometry, MLPCN library; ER-HoxA9 myeloid progenitors, lysozyme-GFP differentiation; calls only at 10 µM; 360,000 compounds, 1% hits;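 active means normalized GFP-positive differentiation at or above the plate's own cutoff, the solvent-only control mean plus 3 SD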;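 further: cells exposed to compound for four days before flow analysis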
DAGLB inh: DAGLB lipase inhibitors, primary screen, biochemical, fluorescence, HTS. Diacylglycerol lipase-beta (Homo sapiens), Q8NCG7. HEK293T DAGLB membrane lysate, EnzChek fluorogenic substrate. inhibition, % at 5.17 µM. 340,000 compounds, 0.059% hits. AID 504411, 2011; in the data active means inhibition above about 34%
beta cell repl: inducers of MIN6 beta-cell proliferation, primary screen, ATP luminescence, uHTS; MIN6 cells proliferation, ATPlite luminescence, 48 h; cells starved in 0.2% serum; 100% = growth in 10% serum; AID 2380, 2010; proliferation, % at 10 µM; 330,000 compounds, 0.29% hits;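 active means compounds whose signal lies at least 3.5 SD above the mean of all wells on their plate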
MT1-MMP act inh: blockers of MT1-MMP proenzyme processing, primary screen, HT1080 RFP-PRO-GFP cells, GFP/RFP fluorescence. GFP/RFP ratio fluorescence, overnight; percent of plate control window, DMSO zero. GFP/RFP ratio change, % at 20 µM. 360,000 compounds, 0.061% hits;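 active means GFP/RFP ratio change of at least 30% with cell ATP level not reduced by more than half and red fluorescence within 50% of control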
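Test system: HT1080 RFP-PRO-GFP cells; Benchmarks: DMSO and RFP-L50D-GFP cell wells; Timing: cells overnight before dosing, compound overnight, 37 °C, 5% CO2; Compound: one 20 µM compound dose with 1% DMSO; Read-out: GFP/RFP fluorescence ratio.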
SENP1 inh: human SENP1 catalytic domain inhibitors, primary screen, biochemical, FRET, uHTS | Sentrin-specific protease 1 (Homo sapiens), Q9P0U3 | recombinant SENP1 catalytic domain, CyPet-SUMO1-YPet FRET cleavage | inhibition, % at 10 µM | 360,000 compounds, 0.21% hits;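 active means inhibition at least 30% at 10 µM, raw YFP signal under a set limit, fluorescence ratio 0.5 to 1.5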
Target sequence (Q9P0U3 419-644 limits assumed): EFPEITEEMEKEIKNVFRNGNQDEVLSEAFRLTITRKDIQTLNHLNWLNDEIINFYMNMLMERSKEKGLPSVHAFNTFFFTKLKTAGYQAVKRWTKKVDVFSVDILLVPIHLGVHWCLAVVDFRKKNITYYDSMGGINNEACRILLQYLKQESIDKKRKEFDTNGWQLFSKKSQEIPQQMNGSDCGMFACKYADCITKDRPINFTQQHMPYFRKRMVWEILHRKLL
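Material: hSENP1 catalytic domain, recombinant; medium: Tris pH 8 with BME, BSA, NP40 and catalase; compound: single concentration of 10 µM compound, 0.5% DMSO final; technique: FRET read of cyan and yellow fluorescence; timing: 50 min enzyme reaction, room temperature, light-protected; reagent: SFCypet-SUMO1-SFYpet substrate at 25 nM; control set: no-enzyme low, enzyme-DMSO high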
NRP1-CendR mod: modulators of CendR peptide binding to NRP-1, primary screen, biochemical, fluorescence polarization, uHTS | AID 602438, 2012 | inhibition, % at 25 µM | Neuropilin-1 (Homo sapiens), O14786 | 360,000 compounds, 0.85% hits | FAM-RPARPAR peptide binding to NRP-1;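 active means inhibition or corrected inhibition above about 18%, plus a signal ratio from 0.5 to 1.5, limit read from the data, passing the limit was not always enough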
Numbers stand for hits; n = inactive; u = inconclusive; x = no result given; + = active, no number.

SMILES	Myeloid diff MLP	DAGLB inh	beta cell repl	MT1-MMP act inh	SENP1 inh	NRP1-CendR mod
Cc1onc(-c2c(Cl)cccc2Cl)c1C(=O)c1c[nH]c(C(=O)NCCCN2CCOCC2)c1	n	n	n	n	n	23
O=C(COC(=O)C1C2CC3OC(=O)C1C3C2)Nc1cccc(C(F)(F)F)c1 (stereo unspecified)	n	n	n	n	n	n
Cc1cccc(N2CCN(CC(=O)Nc3ccc(S(=O)(=O)N4CCOCC4)cc3)CC2)c1C	+	n	n	n	n	n
COc1cccc(CC(=O)Nc2ccc(F)c(S(=O)(=O)N3CCOCC3)c2)c1	n	n	x	n	n	n
COc1ccc(CNC(=O)C2CCCN(c3nc4ccccc4o3)C2)c(OC)c1 (stereo unspecified)	n	n	n	n	n	n
COc1ccc(-c2c(C)nn3c(N4CCOCC4)cc(C)nc23)cc1OC	+	n	x	n	n	n
O=C(CNS(=O)(=O)c1ccccc1)OCC(=O)c1c[nH]c2ccccc12	+	n	n	n	n	n
Cn1cnc2c1c(=O)[nH]c(=O)n2C	x	x	n	x	x	x
Cc1ccc(CC(=O)O/N=C(\N)c2ccncc2)cc1	+	n	n	n	n	n
OCC1(Cc2cccc(Cl)c2)CCCN(Cc2cnn(-c3ccccc3)c2)C1 (stereo unspecified)	n	n	n	n	n	n
CCN(CC)C(=O)C1CCN(S(=O)(=O)c2c(C)noc2/C=C/c2cccc(C)c2)CC1	+	n	n	n	n	n
CC(=O)N1CCC(O)(c2ccc3c(c2)OCO3)CC1	n	n	n	n	n	22
Cc1ccc(S(=O)(=O)Nc2cc3c4c(c2)C(C)C(=O)N4CCC3)cc1 (stereo unspecified)	n	n	n	n	n	n
COCCCNc1ccn2nc(-c3cccc(OCc4ccccc4)c3)cc2n1	n	x	x	n	n	n
Cc1cccc(C(=O)OCC(=O)Nc2c(C)n(C)n(-c3ccccc3)c2=O)c1	n	n	n	n	n	18.8
O=C(NCC1CCCO1)c1cccc(S(=O)(=O)Nc2ccccc2Cl)c1 (stereo unspecified)	n	n	x	n	n	n
O=C(O)CONC(=O)c1cc(OCC(F)(F)F)ccc1OCC(F)(F)F	n	n	n	n	n	n
N#C/C(=C/c1ccc(N2CCOCC2)o1)c1ccc(Br)cc1	+	n	n	n	n	n
Cc1nnc(NC(=O)CCN2C(=O)C3CC=CCC3C2=O)s1 (stereo unspecified)	n	n	x	n	n	n
CN(c1ccc(C(=O)Nc2ccc3c(c2)OCCO3)cc1)S(C)(=O)=O	+	n	n	n	n	n
CCCCCCSc1cc(-c2nc3cnccn3c2NCCCC)ccc1OC	n	n	n	n	n	n
O=C(NCCCn1ccnc1)c1ccc2nccnc2c1	+	n	n	n	n	n
CCCCNC(=O)C1C(c2ccc(OC)cc2)=Nc2ccccc2N1C(=O)c1ccncc1 (stereo unspecified)	n	x	x	n	n	n
CSc1nnc(-c2ccco2)c(-c2ccco2)n1	n	n	n	n	n	29
CCCC(C(=O)Nc1nccs1)c1ccccc1 (stereo unspecified)	n	n	n	n	n	n
SMILES	Myeloid diff MLP	DAGLB inh	beta cell repl	MT1-MMP act inh	SENP1 inh	NRP1-CendR mod
CC(C)n1c(=S)[nH]c2ccccc2c1=O	n	n	n	n	n	n
Cc1ccc(/C=C2/C(=O)N=C(N)N2C)s1	+	n	n	n	n	n
Cc1cc(Br)cn2c(Cc3ccsc3)c(C3CCCCC3)nc12	n	x	x	n	n	35.1
Cc1c(NC(=O)COC(=O)c2cc(-c3ccc(-c4ccccc4)cc3)nc3ccccc23)c(=O)n(-c2ccccc2)n1C	+	n	x	n	n	n
O=C1C(c2ccccc2)=[N+]([O-])c2ccccc21	u	n	n	n	n	30.4
O=[N+]([O-])c1ccc(N=Nc2ccc(O)c3ccccc23)cc1	+	n	x	n	n	n
COc1cc2c3nnc(-c4ccc(F)cc4)c-3cn(Cc3ccccc3F)c2cc1OC	+	n	x	n	n	n
CCN(CC)CCOC(=O)c1ccc(N/C=C(/C#N)c2nc(-c3cccc(OC)c3)cs2)cc1	n	x	n	n	n	n
O=C1N=C(N2C=CC(=C3C=CNC=C3)C=C2)/C(=C/N=NC(=O)c2ccccc2O)S1	n	n	n	n	n	41
Cc1c(C)n(-c2ccc(Cl)cc2)c2ncnc(N)c12	n	n	n	n	n	n
COc1cc(/C=C(/C#N)C(=O)c2c(C)[nH]c3ccccc23)ccc1OCC#N	n	n	n	n	n	n
COC12NC(=O)N(C)C1(OC)C(=O)N(C)C(=O)N2C (stereo unspecified)	n	n	n	n	n	n
OC[C@@H]1CN(Cc2ccncc2)C[C@H](n2cnc3c(N4CCOCC4)ncnc32)O1	n	x	x	n	n	n
COc1ccccc1NS(=O)(=O)c1ccc(O)c(C(=O)OCC(=O)N2c3ccccc3CC2C)c1 (stereo unspecified)	+	n	n	n	n	n
NC(N)=Nc1nc(CCN2C(=O)c3ccccc3C2=O)cs1	n	n	n	n	n	n
C[C@@H](C(=O)Nc1ccc(SC(F)F)cc1)N1C(=O)C2CCCCC2C1=O (stereo partly specified)	u	n	n	n	n	22
CCc1ccc(NC(=O)Cn2cc([N+](=O)[O-])nc2C)cc1	n	n	n	n	n	n
CC(=O)C(=Cc1ccc(Cl)cc1)C(=O)c1ccccc1	n	x	x	n	n	22
Cc1ccc(CN2CCSc3ccc(C(=O)NCc4ccccn4)cc32)cc1	n	n	n	n	n	n
